{"source": "ChEMBL document CHEMBL2176925", "about": "“Novel ¹⁸F-labeled benzoxazole derivatives as potential positron emission tomography probes for imaging of cerebral β-amyloid plaques in Alzheimer's disease” (J Med Chem, 2012)", "key": {"Lung": {"tested_on": "Lung", "experiment": "Drug uptake in ddY mouse lung at 370 kBq/100 ul, iv at 10 mins by gamma-counting analysis", "assay_type": "ADME, organism-based", "settings": "in vivo; call rule not given here", "summary_of_the_method": "(§1)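 Normal male ddY mice (5 weeks, 20−22 g, n = 5) received 370 kBq of tracer in 100 μL saline with 5% EtOH via tail vein. Mice were sacrificed at set times after injection, and organs were excised, weighed and γ-counted against diluted injectate aliquots. Values are %ID per gram, except stomach and intestine as %ID per organ, given as mean ± SD of 5 mice.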"}, "Spleen [1]": {"tested_on": "Spleen", "experiment": "Drug uptake in ddY mouse spleen at 370 kBq/100 ul, iv at 60 mins by gamma-counting analysis", "assay_type": "ADME, organism-based", "settings": "in vivo, 1 h", "summary_of_the_method": "as §1"}, "Spleen [2]": {"tested_on": "Spleen", "experiment": "Drug uptake in ddY mouse spleen at 370 kBq/100 ul, iv at 30 mins by gamma-counting analysis", "assay_type": "ADME, organism-based", "settings": "in vivo, 0.5 h", "summary_of_the_method": "as §1"}, "Liver [3]": {"tested_on": "Liver", "experiment": "Drug uptake in ddY mouse liver at 370 kBq/100 ul, iv at 30 mins by gamma-counting analysis", "assay_type": "ADME, organism-based", "settings": "in vivo, 0.5 h", "summary_of_the_method": "as §1"}, "Liver [4]": {"tested_on": "Liver", "experiment": "Drug uptake in ddY mouse liver at 370 kBq/100 ul, iv at 60 mins by gamma-counting analysis", "assay_type": "ADME, organism-based", "settings": "in vivo, 1 h", "summary_of_the_method": "as §1"}, "Heart": {"tested_on": "Heart", "experiment": "Drug uptake in ddY mouse heart at 370 kBq/100 ul, iv at 10 mins by gamma-counting analysis", "assay_type": "ADME, organism-based", "settings": "in vivo", "summary_of_the_method": "as §1"}, "Bone": {"tested_on": "Bone", "experiment": "Drug uptake in ddY mouse bone at 370 kBq/100 ul, iv at 2 mins by gamma-counting analysis", "assay_type": "ADME, organism-based, Bone element", "settings": "in vivo", "summary_of_the_method": "as §1"}, "Brain [5]": {"tested_on": "Brain", "experiment": "Drug uptake in ddY mouse brain at 370 kBq/100 ul, iv at 10 mins by gamma-counting analysis", "assay_type": "ADME, organism-based", "settings": "in vivo", "summary_of_the_method": "as §1"}, "Blood": {"tested_on": "Blood", "experiment": "Drug uptake in ddY mouse blood at 370 kBq/100 ul, iv at 2 mins by gamma-counting analysis", "assay_type": "ADME, organism-based", "settings": "in vivo", "summary_of_the_method": "as §1"}, "Brain [6]": {"tested_on": "Brain", "experiment": "Drug uptake in healthy human brain at 370 kBq/100 ul after 1 hr by immunohistochemical staining method", "assay_type": "ADME, tissue-based", "summary_of_the_method": "(§2)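 Paraffin sections of brain were used: C57BL6 mice (wild-type, 12 months), human AD (person) and normal human. Sections were deparaffinized through xylene and graded ethanol, then equilibrated 30 min in PBS (0.2 M, pH 7.4). Incubated 1 h at room temperature with tracer, 370 kBq/100 μL, washed 1 min in 50% ethanol and rinsed with water. Imaging plate exposed overnight. Plaques confirmed by thioflavin-S or anti-Aβ1-42 monoclonal immunostaining.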"}, "Brain [7]": {"tested_on": "Brain", "experiment": "Drug uptake in healthy human brain at 370 kBq/100 ul after 1 hr by autoradiographic analysis", "assay_type": "ADME, tissue-based", "summary_of_the_method": "as §2"}, "Brain [8]": {"tested_on": "Brain", "experiment": "Drug uptake in wild type C57BL6 mouse brain at 40.7 MBq, iv after 30 mins by autoradiographic analysis", "assay_type": "ADME, organism-based", "settings": "in vivo, 0.5 h", "summary_of_the_method": "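Wild-type C57BL6 mice (18 months) received 40.7 MBq tracer iv via the femoral vein in 100 μL saline with 5% EtOH. Decapitated at 30 min, and brains frozen in powdered dry ice. 20 μm sections exposed to an imaging plate for 8 h, then the same sections stained with thioflavin-S.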"}, "Stomach [9]": {"tested_on": "Stomach", "experiment": "Drug uptake in ddY mouse stomach assessed per organ at 370 kBq/100 ul, iv at 60 mins by gamma-counting analysis", "assay_type": "ADME, organism-based", "settings": "in vivo, 1 h", "summary_of_the_method": "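Male ddY mice (5 weeks, 20−22 g, n = 5) received tracer in saline with 5% EtOH, 370 kBq/100 μL, by tail vein. Killed at set times after dosing. Stomach removed, weighed and γ-counted against diluted aliquots of the injected dose. Reported as % injected dose per organ, mean ± SD of 5 mice.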"}, "Stomach [10]": {"tested_on": "Stomach", "experiment": "Drug uptake in ddY mouse stomach assessed per organ at 370 kBq/100 ul, iv at 10 mins by gamma-counting analysis", "assay_type": "ADME, organism-based", "settings": "in vivo", "summary_of_the_method": "as §1"}, "Brain [11]": {"tested_on": "Brain", "experiment": "Drug uptake in transgenic C57BL6 mouse brain expressing APP Swedish mutant at 40.7 MBq, iv at 2 mins by microPET imaging", "assay_type": "ADME, organism-based", "settings": "in vivo"}, "Brain [12]": {"tested_on": "Brain", "experiment": "Ratio of drug uptake in brain at 2 mins to drug uptake in 20 mins in wild type C57BL6 mouse", "assay_type": "ADME, tissue-based", "settings": "in vivo"}, "Brain [13]": {"tested_on": "Brain", "experiment": "Ratio of drug uptake in brain at 2 mins to drug uptake in 20 mins in transgenic C57BL6 mouse expressing APP Swedish mutant", "assay_type": "ADME, tissue-based", "settings": "in vivo"}, "Hippocampus": {"tested_on": "Hippocampus", "experiment": "Drug uptake in transgenic C57BL6 mouse hippocampus expressing APP Swedish mutant at 40.7 MBq, iv at 60 mins by microPET imaging", "assay_type": "ADME, organism-based", "settings": "in vivo, 1 h"}, "Cortex": {"tested_on": "Cortex", "experiment": "Drug uptake in transgenic C57BL6 mouse cortex expressing APP Swedish mutant at 40.7 MBq, iv at 60 mins by microPET imaging", "assay_type": "ADME, organism-based", "settings": "in vivo, 1 h"}, "Brain [14]": {"tested_on": "Brain", "experiment": "Drug uptake in wild type C57BL6 mouse brain at 40.7 MBq, iv up to 60 mins by microPET imaging", "assay_type": "ADME, organism-based", "settings": "in vivo, 1 h"}, "Brain [15]": {"tested_on": "Brain", "experiment": "Drug uptake in wild type C57BL6 mouse brain at 40.7 MBq, iv at 2 mins by microPET imaging", "assay_type": "ADME, organism-based", "settings": "in vivo"}}, "data": [{"smiles": "CN(C)c1ccc(-c2nc3cc(OCCOCCOCC[18F])ccc3o2)cc1", "values": [{"measurement": "Drug uptake", "setting": "Lung", "result": 3.64, "unit": "% ID/g"}, {"measurement": "Drug uptake", "setting": "Spleen [1]", "result": 2.25, "unit": "% ID/g"}, {"measurement": "Drug uptake", "setting": "Spleen [2]", "result": 2.53, "unit": "% ID/g"}, {"measurement": "Drug uptake", "setting": "Liver [3]", "result": 9.2, "unit": "% ID/g"}, {"measurement": "Drug uptake", "setting": "Liver [4]", "result": 6.92, "unit": "% ID/g"}, {"measurement": "Drug uptake", "setting": "Heart", "result": 3.52, "unit": "% ID/g"}, {"measurement": "Drug uptake", "setting": "Bone", "result": 1.18, "unit": "% ID/g"}, {"measurement": "Drug uptake", "setting": "Brain [5]", "result": 3.37, "unit": "% ID/g"}, {"measurement": "Drug uptake", "setting": "Blood", "result": 3.24, "unit": "% ID/g"}, {"measurement": "Drug uptake", "setting": "Brain [6]", "result": "Not Active"}, {"measurement": "Drug uptake", "setting": "Brain [7]", "result": "Not Active"}, {"measurement": "Drug uptake", "setting": "Brain [8]", "result": "Not Active"}, {"measurement": "Drug uptake", "setting": "Stomach [9]", "result": 1.41, "unit": "%ID"}, {"measurement": "Drug uptake", "setting": "Stomach [10]", "result": 1.37, "unit": "%ID"}]}, {"smiles": "CNc1ccc(-c2nc3cc(OCCOCCOCC[18F])ccc3o2)cc1", "values": [{"measurement": "Drug uptake", "setting": "Lung", "result": 5.64, "unit": "% ID/g"}, {"measurement": "Drug uptake", "setting": "Spleen [1]", "result": 3.42, "unit": "% ID/g"}, {"measurement": "Drug uptake", "setting": "Spleen [2]", "result": 3.92, "unit": "% ID/g"}, {"measurement": "Drug uptake", "setting": "Liver [3]", "result": 19.31, "unit": "% ID/g"}, {"measurement": "Drug uptake", "setting": "Liver [4]", "result": 13.06, "unit": "% ID/g"}, {"measurement": "Drug uptake", "setting": "Heart", "result": 4.78, "unit": "% ID/g"}, {"measurement": "Drug uptake", "setting": "Bone", "result": 3.17, "unit": "% ID/g"}, {"measurement": "Drug uptake", "setting": "Brain [5]", "result": 4.41, "unit": "% ID/g"}, {"measurement": "Drug uptake", "setting": "Blood", "result": 4.76, "unit": "% ID/g"}, {"measurement": "Drug uptake", "setting": "Brain [6]", "result": "Not Active"}, {"measurement": "Drug uptake", "setting": "Brain [7]", "result": "Not Active"}, {"measurement": "Drug uptake", "setting": "Brain [11]", "result": "Active"}, {"measurement": "Ratio", "setting": "Brain [12]", "result": 1.77}, {"measurement": "Ratio", "setting": "Brain [13]", "result": 1.21}, {"measurement": "Drug uptake", "setting": "Hippocampus", "result": "Active"}, {"measurement": "Drug uptake", "setting": "Cortex", "result": "Active"}, {"measurement": "Drug uptake", "setting": "Brain [14]", "result": "Not Active"}, {"measurement": "Drug uptake", "setting": "Brain [15]", "result": "Active"}, {"measurement": "Drug uptake", "setting": "Brain [8]", "result": "Not Active"}, {"measurement": "Drug uptake", "setting": "Stomach [9]", "result": 1.87, "unit": "%ID"}, {"measurement": "Drug uptake", "setting": "Stomach [10]", "result": 2.36, "unit": "%ID"}]}]}
